# Source: ChEMBL document CHEMBL3351511, “Protective effects of lupeol against D-galactosamine and lipopolysaccharide-induced fulminant hepatic failure in mice” (J Nat Prod, 2014)
# The source made the active and inactive calls. The calls are words filed in the database; no cut-off is given here.
# Tests used:
# Mus musculus [1] = assay: Protective effect in po dosed GalN/LPS-induced ICR mouse FHF liver injury model assessed as survival administered 1 hr prior to GalN/LPS challenge measured up to 24 hrs; format: functional, organism-based
# Mus musculus [2] = assay: Effect on serum ALT level in ICR mouse at 100 mg/kg, po after 1 hr (reference value: 57.4 +/- 8.8 U/L); format: ADME, organism-based; parameters: dose 100 mg/kg, route oral; settings: in vivo
# Mus musculus [3] = assay: Toxicity in ICR mouse assessed as survival at 100 mg/kg, po; format: organism-based; parameters: dose 100 mg/kg, route oral; settings: in vivo
# How it was run: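 One hour later they received intraperitoneal PBS vehicle in place of GalN/LPS. Survival was monitored up to 24 h, with 10 mice per survival group, alongside vehicle-only controls.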
# Mus musculus [4] = assay: Effect on liver histology in ICR mouse at 100 mg/kg, po after 1 hr by hematoxylin/eosin-labeled microscopic analysis relative to control; format: ADME, organism-based; parameters: dose 100 mg/kg, route oral; settings: in vivo
# How it was run: (§1)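 Liver taken 6 h after challenge, fixed in 10% neutral-buffered formalin, paraffin-embedded, cut at 5 μm, H&E-stained. One pathologist scored random nonconsecutive fields blinded at 200×; n = 6−8.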
# Mus musculus [5] = assay: Effect on serum ALT level in GalN/LPS-induced ICR mouse FHF liver injury model at 100 mg/kg, po administered 1 hr prior to GalN/LPS challenge measured after 6 hrs (reference value: 2704 +/- 244.2 U/L); format: functional
# Mus musculus [6] = assay: Effect on liver histology in GalN/LPS-induced ICR mouse FHF liver injury model assessed as reversal of necrosis and inflammatory cell infiltration at 100 mg/kg, po administered 1 hr prior to GalN/LPS challenge measured after 6 hrs by hematoxylin/eosin-labeled microscopic analysis; format: functional, organism-based; parameters: dose 100 mg/kg; how it was run: as §1
# Mus musculus [7] = assay: Effect on serum TNF-alpha level in ICR mouse at 100 mg/kg, po after 1 hr by ELISA (reference value: 42.6 +/- 1.7 pg/ml); format: ADME, organism-based; parameters: dose 100 mg/kg, route oral; settings: in vivo
# Mus musculus [8] = assay: Effect on serum TNF-alpha level in GalN/LPS-induced ICR mouse FHF liver injury model at 100 mg/kg, po administered 1 hr prior to GalN/LPS challenge measured after 6 hrs by ELISA (reference value: 250.8 +/- 5.4 pg/ml); format: functional
# Mus musculus [9] = assay: Effect on serum IL-6 level in ICR mouse at 100 mg/kg, po after 1 hr by ELISA (reference value: 73.3 +/- 13.1 pg/ml); format: ADME, organism-based; parameters: dose 100 mg/kg, route oral; settings: in vivo
# Mus musculus [10] = assay: Effect on serum IL-6 level in GalN/LPS-induced ICR mouse FHF liver injury model at 100 mg/kg, po administered 1 hr prior to GalN/LPS challenge measured after 6 hrs by ELISA (reference value: 654.1 +/- 19.7 pg/ml); format: functional
# Mus musculus [11] = assay: Protective effect in GalN/LPS-induced ICR mouse FHF liver injury model assessed as reduction in TLR4 protein level at 100 mg/kg, po administered 1 hr prior to GalN/LPS challenge measured after 6 hrs by Western blotting analysis relative to vehicle-treated control; format: functional, organism-based; parameters: dose 100 mg/kg
# How it was run: (§2)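 Oral pretreatment in olive oil 1 h before ip GalN (800 mg/kg)/LPS (40 μg/kg); liver harvested at 6 h and stored at −75 °C. SDS-PAGE and PVDF transfer used total extract (16−20 μg) for TLR4, MyD88, TRIF, IRAK-1, TRAF6 and IRAK-M, cytosolic (16 μg) for IκB, and nuclear (12 μg) for NF-κB p65. Blots were blocked in 5% milk, given primary antibody overnight at 4 °C, developed by ECL and quantified by densitometry as fold change; n = 6−8.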
# Mus musculus [12] = assay: Protective effect in GalN/LPS-induced ICR mouse FHF liver injury model assessed as reduction in MyD88 protein level at 100 mg/kg, po administered 1 hr prior to GalN/LPS challenge measured after 6 hrs by Western blotting analysis relative to vehicle-treated control; format: functional, organism-based; parameters: dose 100 mg/kg; how it was run: as §2
# Mus musculus [13] = assay: Protective effect in GalN/LPS-induced ICR mouse FHF liver injury model assessed as reduction in TRIF protein level at 100 mg/kg, po administered 1 hr prior to GalN/LPS challenge measured after 6 hrs by Western blotting analysis relative to vehicle-treated control; format: functional, organism-based; parameters: dose 100 mg/kg; how it was run: as §2
# Mus musculus [14] = assay: Protective effect in GalN/LPS-induced ICR mouse FHF liver injury model assessed as reduction in IRAK1 protein level at 100 mg/kg, po administered 1 hr prior to GalN/LPS challenge measured after 6 hrs by Western blotting analysis relative to vehicle-treated control; format: functional, organism-based; parameters: dose 100 mg/kg; how it was run: as §2
# Mus musculus [15] = assay: Protective effect in GalN/LPS-induced ICR mouse FHF liver injury model assessed as reduction in TRAF6 protein level at 100 mg/kg, po administered 1 hr prior to GalN/LPS challenge measured after 6 hrs by Western blotting analysis relative to vehicle-treated control; format: functional, organism-based; parameters: dose 100 mg/kg; how it was run: as §2
# Mus musculus [16] = assay: Protective effect in GalN/LPS-induced ICR mouse FHF liver injury model assessed as increase in IRAK-M protein level at 100 mg/kg, po administered 1 hr prior to GalN/LPS challenge measured after 6 hrs by Western blotting analysis relative to vehicle-treated control; format: functional, organism-based; parameters: dose 100 mg/kg; how it was run: as §2
# Mus musculus [17] = assay: Protective effect in GalN/LPS-induced ICR mouse FHF liver injury model assessed as reduction in NF-kappaB protein level at 100 mg/kg, po administered 1 hr prior to GalN/LPS challenge measured after 6 hrs by Western blotting analysis relative to vehicle-treated control; format: functional, organism-based; parameters: dose 100 mg/kg; how it was run: as §2
# Mus musculus [18] = assay: Protective effect in GalN/LPS-induced ICR mouse FHF liver injury model assessed as increase in I-kappaB protein level at 100 mg/kg, po administered 1 hr prior to GalN/LPS challenge measured after 6 hrs by Western blotting analysis relative to vehicle-treated control; format: functional, organism-based; parameters: dose 100 mg/kg; how it was run: as §2
# Mus musculus [19] = assay: Protective effect in GalN/LPS-induced ICR mouse FHF liver injury model assessed as reduction in TNF-alpha mRNA expression at 100 mg/kg, po administered 1 hr prior to GalN/LPS challenge measured after 6 hrs by RT-PCR analysis relative to vehicle-treated control; format: functional, organism-based; parameters: dose 100 mg/kg
# How it was run: (§3)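 Oral pretreatment in olive oil 1 h before ip GalN (800 mg/kg)/LPS (40 μg/kg), with liver collected at 6 h. mRNA quantified by SYBR green real-time RT-PCR. Cycling: TNF-α 45 cycles (94/65/72 °C) and IL-6 32 cycles (94/58/72 °C). Levels normalized to β-actin by the Ct method. Mean ± SEM, n = 6−8.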
# Mus musculus [20] = assay: Protective effect in GalN/LPS-induced ICR mouse FHF liver injury model assessed as reduction in IL-6 mRNA expression at 100 mg/kg, po administered 1 hr prior to GalN/LPS challenge measured after 6 hrs by RT-PCR analysis relative to vehicle-treated control; format: functional, organism-based; parameters: dose 100 mg/kg; how it was run: as §3
smiles,measurement,setting,value
C=C(C)[C@@H]1CC[C@]2(C)CC[C@]3(C)[C@H](CC[C@@H]4[C@@]5(C)CC[C@H](O)C(C)(C)[C@@H]5CC[C@]43C)[C@@H]12 [LUPEOL],Activity,Mus musculus [1],Dose-dependent effect
same,Activity,Mus musculus [2],58.1 U/L
same,Activity,Mus musculus [3],Non-toxic
same,Activity,Mus musculus [4],Non-toxic
same,Activity,Mus musculus [5],682 U/L
same,Activity,Mus musculus [6],Active
same,Activity,Mus musculus [7],41 pg/mL
same,Activity,Mus musculus [8],109 pg/mL
same,Activity,Mus musculus [9],75.1 pg/mL
same,Activity,Mus musculus [10],108.8 pg/mL
same,Activity,Mus musculus [11],Active
same,Activity,Mus musculus [12],Active
same,Activity,Mus musculus [13],inactive
same,Activity,Mus musculus [14],Active
same,Activity,Mus musculus [15],Active
same,Activity,Mus musculus [16],Active
same,Activity,Mus musculus [17],Active
same,Activity,Mus musculus [18],Active
same,Activity,Mus musculus [19],Active
same,Activity,Mus musculus [20],Active
